Measured values from ChEMBL document CHEMBL1177810, “Acid-catalyzed synthesis of 10-substituted triazolyl artemisinins and their growth inhibitory activity against various cancer cells” (2010).

Columns and labels:
DLD-1 = assay: Cytotoxicity against human DLD1 cells after 72 hrs by MTT assay; type: functional; settings: DLD-1, 72 h
Summary of the method: (§1)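 Cells seeded at 5×10^3 per well in DMEM with 10% FBS, preincubated 4 h, then exposed to serial dilutions for 72 h. MTT at 1 mg/mL added for 4 h at 37 °C, formazan dissolved in DMSO, absorbance read at 570 nm. Triplicate assays; GI50 from non-linear regression of sigmoidal dose-response curves.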

[1] = Cytotoxicity against human U87 cells after 72 hrs by MTT assay; type: functional, U-87MG ATCC; settings: U-87 MG; summary of the method: as §1
HeLa = assay: Cytotoxicity against human HeLa cells after 72 hrs by MTT assay; type: functional; summary of the method: as §1
SiHa = assay: Cytotoxicity against human SiHa cells after 72 hrs by MTT assay; type: functional; summary of the method: as §1
[2] = Cytotoxicity against human A172 cells after 72 hrs by MTT assay; type: functional; settings: A 172, 72 h; summary of the method: as §1
B16 = assay: Cytotoxicity against mouse B16 cells after 72 hrs by MTT assay; type: functional; settings: B16, 72 h; summary of the method: as §1

| Structure (SMILES) | GI50 (DLD-1) [nM] | GI50 [1] [nM] | GI50 (HeLa) [nM] | GI50 (SiHa) [nM] | GI50 [2] [nM] | GI50 (B16) [nM] |
| --- | --- | --- | --- | --- | --- | --- |
| Cc1ccc(-c2cn([C@@H]3O[C@@H]4O[C@]5(C)CC[C@H]6[C@H](C)CC[C@@H]([C@H]3C)[C@@]46OO5)nn2)cc1 | 400 | 280 | 110 | 120 | 90 | 120 |
| C[C@H]1[C@H](n2cc(-c3ccccc3)nn2)O[C@@H]2O[C@]3(C)CC[C@H]4[C@H](C)CC[C@@H]1[C@@]24OO3 | 930 | 500 | 580 | 730 | 570 | 780 |
| C[C@H]1[C@H](n2cc(-c3ccc(F)cc3)nn2)O[C@@H]2O[C@]3(C)CC[C@H]4[C@H](C)CC[C@@H]1[C@@]24OO3 | 480 | 160 | 50 | 140 | 130 | 110 |
| COc1ccc(-c2cn([C@@H]3O[C@@H]4O[C@]5(C)CC[C@H]6[C@H](C)CC[C@@H]([C@H]3C)[C@@]46OO5)nn2)cc1 | 490 | 390 | 130 | 360 | 300 | 130 |
| COc1ccc(-c2cn([C@H]3O[C@@H]4O[C@]5(C)CC[C@H]6[C@H](C)CC[C@@H]([C@@H]3C)[C@@]46OO5)nn2)cc1 | 220 | 70 | 100 | 70 | 70 | 100 |
| Cc1ccc(-c2cnnn2[C@@H]2O[C@@H]3O[C@]4(C)CC[C@H]5[C@H](C)CC[C@@H]([C@H]2C)[C@@]35OO4)cc1 | 290 | 110 | 40 | 190 | 100 | 110 |
| C[C@@H]1[C@@H](n2cc(-c3cc(F)cc(F)c3)nn2)O[C@@H]2O[C@]3(C)CC[C@H]4[C@H](C)CC[C@@H]1[C@@]24OO3 | 1280 | 450 | 240 | 460 | 540 | 700 |
| C[C@H]1[C@H](n2nncc2-c2ccccc2C(F)(F)F)O[C@@H]2O[C@]3(C)CC[C@H]4[C@H](C)CC[C@@H]1[C@@]24OO3 | 170 | 80 | 70 | 80 | 80 | 80 |
| C[C@@H]1[C@@H](n2cc(-c3cccc(Cl)c3)nn2)O[C@@H]2O[C@]3(C)CC[C@H]4[C@H](C)CC[C@@H]1[C@@]24OO3 | 1170 | 350 | 210 | 410 | 330 | 280 |
| C[C@H]1[C@H](n2cc(-c3cc(F)cc(F)c3)nn2)O[C@@H]2O[C@]3(C)CC[C@H]4[C@H](C)CC[C@@H]1[C@@]24OO3 | 300 | 130 | 50 | 120 | 140 | 130 |
| C[C@@H]1[C@@H](n2cc(-c3ccccc3)nn2)O[C@@H]2O[C@]3(C)CC[C@H]4[C@H](C)CC[C@@H]1[C@@]24OO3 | 280 | 150 | 30 | 140 | 110 | 200 |
| CCCCCc1ccc(-c2cnnn2[C@@H]2O[C@@H]3O[C@]4(C)CC[C@H]5[C@H](C)CC[C@@H]([C@H]2C)[C@@]35OO4)cc1 | 220 | 90 | 40 | 100 | – | 80 |
| COc1ccc(-c2cnnn2[C@@H]2O[C@@H]3O[C@]4(C)CC[C@H]5[C@H](C)CC[C@@H]([C@H]2C)[C@@]35OO4)cc1 | 880 | 230 | 90 | 240 | 210 | 290 |
| C[C@@H]1[C@@H](n2cc(-c3ccccc3C(F)(F)F)nn2)O[C@@H]2O[C@]3(C)CC[C@H]4[C@H](C)CC[C@@H]1[C@@]24OO3 | 1070 | 530 | 350 | 620 | 400 | 480 |
| C[C@H]1[C@H](n2cc(-c3cccc(Cl)c3)nn2)O[C@@H]2O[C@]3(C)CC[C@H]4[C@H](C)CC[C@@H]1[C@@]24OO3 | 290 | 250 | 90 | 240 | 310 | 210 |
| C[C@H]1[C@H](n2nncc2-c2ccc(F)cc2)O[C@@H]2O[C@]3(C)CC[C@H]4[C@H](C)CC[C@@H]1[C@@]24OO3 | 310 | 90 | 60 | 80 | 80 | 770 |
| CCCCCc1ccc(-c2cn([C@H]3O[C@@H]4O[C@]5(C)CC[C@H]6[C@H](C)CC[C@@H]([C@@H]3C)[C@@]46OO5)nn2)cc1 | 840 | 270 | 240 | 440 | 260 | 340 |
| CCCCCc1ccc(-c2cn([C@@H]3O[C@@H]4O[C@]5(C)CC[C@H]6[C@H](C)CC[C@@H]([C@H]3C)[C@@]46OO5)nn2)cc1 | 140 | 70 | 90 | 80 | 70 | 70 |
| Cc1ccc(-c2cn([C@H]3O[C@@H]4O[C@]5(C)CC[C@H]6[C@H](C)CC[C@@H]([C@@H]3C)[C@@]46OO5)nn2)cc1 | 160 | 1340 | 730 | 1580 | 1740 | 700 |
| C[C@H]1[C@H](n2nncc2-c2cccc(Cl)c2)O[C@@H]2O[C@]3(C)CC[C@H]4[C@H](C)CC[C@@H]1[C@@]24OO3 | 40 | 100 | 60 | 160 | 130 | 100 |
| CC(=O)O[C@H]1C(=O)[C@@]2(C)[C@H]([C@H](OC(=O)c3ccccc3)[C@]3(O)C[C@H](OC(=O)[C@H](O)[C@@H](NC(=O)c4ccccc4)c4ccccc4)C(C)=C1C3(C)C)[C@]1(OC(C)=O)CO[C@@H]1C[C@@H]2O [PACLITAXEL] | 10 | 20 | 20 | 30 | 10 | 10 |
| C[C@H]1[C@H](n2nncc2-c2ccccc2)O[C@@H]2O[C@]3(C)CC[C@H]4[C@H](C)CC[C@@H]1[C@@]24OO3 | 600 | 200 | 40 | 140 | 150 | 220 |
| C[C@@H]1[C@@H](n2cc(-c3ccc(F)cc3)nn2)O[C@@H]2O[C@]3(C)CC[C@H]4[C@H](C)CC[C@@H]1[C@@]24OO3 | 2150 | 630 | 410 | 960 | 560 | 840 |
| C[C@H]1[C@H](n2cc(-c3ccccc3C(F)(F)F)nn2)O[C@@H]2O[C@]3(C)CC[C@H]4[C@H](C)CC[C@@H]1[C@@]24OO3 | 2380 | 290 | 190 | 320 | 290 | 340 |
| C[C@H]1[C@H](n2nncc2-c2cc(F)cc(F)c2)O[C@@H]2O[C@]3(C)CC[C@H]4[C@H](C)CC[C@@H]1[C@@]24OO3 | 170 | 170 | 80 | 70 | 100 | 100 |
